The values that follow come from ChEMBL document CHEMBL4261600 (Eur J Med Chem, 2018).

By MRT inf is commonly meant a mean duration of stay, worked out from the concentration-time curve. Broadly, the AUC(0-t) is exposure summed from dosing to a finite time, without extrapolation to infinity. Broadly, the GI50 is the concentration that inhibits growth by half. High values mean less potent growth inhibition, low ones more potent growth inhibition.

The target in data set [1] is Phosphatidylinositol 3-kinase catalytic subunit type 3 (Homo sapiens) (UniProt Q8NEB9). Briefly: Binding affinity to wild-type human partial length VPS34 (S282 to H879 residues) expressed in mammalian expression system assessed as remaining unbound target protein level at 1000 nM by Kinomescan method relative to control.
Sequence of Phosphatidylinositol 3-kinase catalytic subunit type 3 (Homo sapiens) (Q8NEB9 whole entry, the tested form may be a part): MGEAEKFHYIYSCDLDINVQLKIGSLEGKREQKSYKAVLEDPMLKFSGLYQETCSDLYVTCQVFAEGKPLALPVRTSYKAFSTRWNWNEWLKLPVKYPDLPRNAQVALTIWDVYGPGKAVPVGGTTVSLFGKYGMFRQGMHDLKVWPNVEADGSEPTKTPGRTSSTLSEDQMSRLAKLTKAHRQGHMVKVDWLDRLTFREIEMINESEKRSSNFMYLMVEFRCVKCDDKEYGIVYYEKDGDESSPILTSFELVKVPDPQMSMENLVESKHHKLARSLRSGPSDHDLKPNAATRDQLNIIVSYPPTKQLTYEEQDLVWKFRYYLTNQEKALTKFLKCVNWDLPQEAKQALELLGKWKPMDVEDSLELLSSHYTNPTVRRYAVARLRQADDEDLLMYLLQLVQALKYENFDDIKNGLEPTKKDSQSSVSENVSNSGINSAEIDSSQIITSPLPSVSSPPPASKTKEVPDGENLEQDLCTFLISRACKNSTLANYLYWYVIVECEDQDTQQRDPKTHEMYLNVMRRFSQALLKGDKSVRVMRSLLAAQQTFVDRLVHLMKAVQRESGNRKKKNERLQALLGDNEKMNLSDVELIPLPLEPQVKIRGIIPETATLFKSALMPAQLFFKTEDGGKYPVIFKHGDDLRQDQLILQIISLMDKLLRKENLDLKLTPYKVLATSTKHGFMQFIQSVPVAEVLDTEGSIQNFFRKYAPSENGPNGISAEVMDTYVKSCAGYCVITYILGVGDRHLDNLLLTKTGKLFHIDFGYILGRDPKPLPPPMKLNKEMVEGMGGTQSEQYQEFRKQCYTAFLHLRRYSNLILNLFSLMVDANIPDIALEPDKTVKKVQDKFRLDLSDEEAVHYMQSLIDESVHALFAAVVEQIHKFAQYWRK
Data set [2] deals with Microtubule-associated serine/threonine-protein kinase 1 (Homo sapiens) (UniProt Q9Y2H9). Kind of data set: Binding affinity to wild-type human partial length MAST1 (S346 to V730 residues) expressed in mammalian expression system assessed as remaining unbound target protein level at 1000 nM by Kinomescan method relative to control.
The target in data set [3] is Protein-tyrosine kinase 6 (Homo sapiens) (UniProt Q13882). Briefly: Binding affinity to wild-type human partial length BRK (L166 to T451 residues) expressed in bacterial expression system assessed as remaining unbound target protein level at 1000 nM by Kinomescan method relative to control. The method in brief: (§1)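 KINOMEscan competition binding profile across a panel of 468 kinases and mutants, with the inhibitor tested at a single concentration of 1 μM. Binding is reported as percent of control, meaning signal relative to a DMSO control.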
Sequence of Protein-tyrosine kinase 6 (Homo sapiens) (Q13882 whole entry, looked up, the tested form may be a part): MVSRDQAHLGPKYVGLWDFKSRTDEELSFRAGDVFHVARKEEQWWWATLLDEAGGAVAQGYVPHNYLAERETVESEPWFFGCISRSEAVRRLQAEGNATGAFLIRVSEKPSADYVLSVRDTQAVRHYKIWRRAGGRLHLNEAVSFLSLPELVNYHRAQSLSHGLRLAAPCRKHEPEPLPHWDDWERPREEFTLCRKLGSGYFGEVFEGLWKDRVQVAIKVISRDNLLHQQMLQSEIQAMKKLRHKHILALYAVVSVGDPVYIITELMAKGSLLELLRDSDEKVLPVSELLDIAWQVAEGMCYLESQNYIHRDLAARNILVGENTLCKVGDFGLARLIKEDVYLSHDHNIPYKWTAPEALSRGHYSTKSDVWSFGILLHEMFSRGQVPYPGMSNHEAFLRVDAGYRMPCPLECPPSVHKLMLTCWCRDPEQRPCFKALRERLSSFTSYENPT

Data set [4] in a line: MRT (0 to infinity) in Sprague-Dawley rat at 3 mg/kg, iv by LC-MS/MS analysis. To be noted: in vivo. The format is ADME, organism-based.
Data set [5] deals with Casein kinase I isoform gamma-2 (Homo sapiens) (UniProt P78368). Kind of data set: Binding affinity to wild-type human full length CSNK1G2 (M1 to K415 residues) expressed in bacterial expression system assessed as remaining unbound target protein level at 1000 nM by Kinomescan method relative to control. In short, it runs like this: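 KINOMEscan competitive binding profile at 1 μM inhibitor. Remaining target binding reported as percent of DMSO control.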
Sequence of Casein kinase I isoform gamma-2 (Homo sapiens) (P78368 whole entry, looked up, the tested form may be a part, canonical isoform): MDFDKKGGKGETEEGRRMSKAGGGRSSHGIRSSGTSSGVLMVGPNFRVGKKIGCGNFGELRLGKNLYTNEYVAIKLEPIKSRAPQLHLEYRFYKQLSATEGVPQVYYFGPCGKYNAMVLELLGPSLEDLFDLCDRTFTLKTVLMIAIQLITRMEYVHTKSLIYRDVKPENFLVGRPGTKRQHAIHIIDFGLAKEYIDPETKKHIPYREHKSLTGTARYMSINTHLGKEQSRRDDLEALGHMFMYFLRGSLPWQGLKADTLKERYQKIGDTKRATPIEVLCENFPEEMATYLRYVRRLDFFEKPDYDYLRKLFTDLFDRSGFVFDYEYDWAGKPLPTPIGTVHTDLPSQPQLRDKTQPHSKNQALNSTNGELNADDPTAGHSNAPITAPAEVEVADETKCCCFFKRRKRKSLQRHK

Data set [6] addresses Fibroblast growth factor receptor 4 (Homo sapiens) (UniProt P22455). Briefly: Binding affinity to wild-type human partial length FGFR4 (G402 to E713 residues) expressed in bacterial expression system assessed as remaining unbound target protein level at 1000 nM by Kinomescan method relative to control.
In data set [7] the target is Tyrosine-protein kinase BTK (Homo sapiens) (UniProt Q06187). Kind of data set: Binding affinity to wild-type human full length BTK (M1 to S659 residues) expressed in mammalian expression system assessed as remaining unbound target protein level at 1000 nM by Kinomescan method relative to control. In short, it runs like this:
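Single-point competition binding screen across a panel of 468 kinases and mutants, with the inhibitor at 1 μM. Binding is read out as percent of a DMSO control, and targets below 1 percent control were classed as strong binders.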

Data set [8] concerns the target Serine/threonine-protein kinase D2 (Homo sapiens) (UniProt Q9BZL6). Briefly: Binding affinity to wild-type human partial length PRKD2 (A519 to E838 residues) expressed in bacterial expression system assessed as remaining unbound target protein level at 1000 nM by Kinomescan method relative to control.
In data set [9] the target is BDNF/NT-3 growth factors receptor (Homo sapiens) (UniProt Q16620). Kind of data set: Binding affinity to wild-type human partial length TRKB (Q547 to G838 residues) expressed in mammalian expression system assessed as remaining unbound target protein level at 1000 nM by Kinomescan method relative to control.
Data set [10] is described as follows: AUC (0 to t) in mouse at 3 mg/kg, iv by LC-MS/MS analysis. In kind it is ADME, organism-based. The following applies: in vivo. The method in brief: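 Non-compartmental PK. Male SD rats 190-210 g, mice and beagle dogs acclimatized one week, fasted 12 h with water, split into iv and po groups (mice 48, rats 6, dogs 6). iv 3/3/2 mg/kg (mice/rats/dogs); po 10/20/10 mg/kg; vehicle DMSO in 5% glucose water. Blood at 2 or 5 to 720 min; plasma protein-precipitated with methanol, caffeine internal standard, LC-MS/MS.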

In data set [11] the target is Testis-specific serine/threonine-protein kinase 1 (Homo sapiens) (UniProt Q9BXA7). Briefly: Binding affinity to wild-type human full length TSSK1B (M1 to Q367 residues) expressed in bacterial expression system assessed as remaining unbound target protein level at 1000 nM by Kinomescan method relative to control. In short, it runs like this:
as §1

Data set [12] can be described thus: Antiproliferative activity against CHO cells after 72 hrs by Celltiter-Glo assay. The following applies: chinese hamster. The format is cell-based, Cricetulus griseus. The method in brief: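 Cells seeded at 3000/well in 96-well plates, exposed to serially diluted compound for 72 h at 37 °C, 5% CO2. Viability read by CellTiter-Glo luminescence and normalized to DMSO control. GI50 derived from curve fit, mean of three independent measurements. Culture media: DMEM/10% FBS for adherent lines; IMDM for MV4-11 and MEC-1/2; RPMI 1640 for suspension lines and CHL.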
In general terms: ATP-based viability assays read luminescence as a measure of living cells.

Data set [13] concerns the target Activated CDC42 kinase 1 (Homo sapiens) (UniProt Q07912). Briefly: Binding affinity to wild-type human partial length TNK2 (S159 to D474 residues) expressed in bacterial expression system assessed as remaining unbound target protein level at 1000 nM by Kinomescan method relative to control.
The target in data set [14] is Focal adhesion kinase 1 (Homo sapiens) (UniProt Q05397). Kind of data set: Binding affinity to wild-type human partial length FAK (D402 to R696 residues) expressed in bacterial expression system assessed as remaining unbound target protein level at 1000 nM by Kinomescan method relative to control.
Sequence of Focal adhesion kinase 1 (Homo sapiens) (Q05397 2-1052 limits assumed): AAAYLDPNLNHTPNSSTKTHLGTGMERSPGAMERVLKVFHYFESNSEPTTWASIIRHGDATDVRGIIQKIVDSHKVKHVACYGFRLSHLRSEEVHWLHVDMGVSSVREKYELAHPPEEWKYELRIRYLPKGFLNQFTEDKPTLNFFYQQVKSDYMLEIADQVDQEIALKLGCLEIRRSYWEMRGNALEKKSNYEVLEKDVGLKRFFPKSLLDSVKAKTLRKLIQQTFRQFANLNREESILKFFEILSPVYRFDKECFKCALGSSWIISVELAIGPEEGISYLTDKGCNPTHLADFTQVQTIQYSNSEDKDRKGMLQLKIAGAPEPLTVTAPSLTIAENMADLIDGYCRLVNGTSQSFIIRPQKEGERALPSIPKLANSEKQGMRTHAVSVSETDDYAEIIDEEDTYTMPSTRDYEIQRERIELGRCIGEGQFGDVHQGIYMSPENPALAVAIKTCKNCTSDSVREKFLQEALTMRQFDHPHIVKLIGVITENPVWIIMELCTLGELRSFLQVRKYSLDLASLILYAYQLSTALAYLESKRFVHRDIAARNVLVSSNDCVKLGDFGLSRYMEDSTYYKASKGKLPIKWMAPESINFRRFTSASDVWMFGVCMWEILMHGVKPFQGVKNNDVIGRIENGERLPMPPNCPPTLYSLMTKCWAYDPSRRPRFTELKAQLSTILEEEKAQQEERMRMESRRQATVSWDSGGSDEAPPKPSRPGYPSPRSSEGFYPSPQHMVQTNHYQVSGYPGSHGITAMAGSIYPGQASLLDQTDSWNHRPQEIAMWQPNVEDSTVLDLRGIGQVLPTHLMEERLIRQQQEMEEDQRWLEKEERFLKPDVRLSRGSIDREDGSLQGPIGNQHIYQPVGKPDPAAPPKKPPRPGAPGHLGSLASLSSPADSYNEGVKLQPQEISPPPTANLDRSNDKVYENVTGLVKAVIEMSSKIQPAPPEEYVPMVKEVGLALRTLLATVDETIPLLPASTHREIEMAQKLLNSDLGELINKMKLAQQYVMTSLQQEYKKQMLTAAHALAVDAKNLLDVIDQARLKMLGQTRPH
The target of data set [15] is Phosphatidylinositol 4,5-bisphosphate 3-kinase catalytic subunit delta isoform (Homo sapiens) (UniProt O00329). Kind of data set: Binding affinity to wild-type human partial length PIK3CD (R108 to Q1044 residues) expressed in mammalian expression system assessed as remaining unbound target protein level at 1000 nM by Kinomescan method relative to control.
The target in data set [16] is Ribosomal protein S6 kinase alpha-5 (Homo sapiens) (UniProt O75582). Kind of data set: Binding affinity to wild-type human partial length C-terminal RPS6KA5 kinase domain 2 (V390 to T718 residues) expressed in bacterial expression system assessed as remaining unbound target protein level at 1000 nM by Kinomescan method relative to control. In short, it runs like this: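 Profiled in a KINOMEscan binding panel with the inhibitor at a single concentration of 1 μM. Binding to each kinase was read out as percent of control, relative to a DMSO control. Strong binders were defined as those with a percent control value below 1.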

The target of data set [17] is Epidermal growth factor receptor (Homo sapiens) (UniProt P00533). Kind of data set: Binding affinity to human partial length EGFR E746-A750del mutant expressed in bacterial expression system assessed as remaining unbound target protein level at 1000 nM by Kinomescan method relative to control. The method in brief: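 KINOMEscan competition-binding profiling across the panel of 468 kinases and mutants, with inhibitor tested at 1 μM. Binding is expressed as percent of control, with DMSO as the reference control.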

The target in data set [18] is Mast/stem cell growth factor receptor Kit (Homo sapiens) (UniProt P10721). Briefly: Binding affinity to wild-type human partial length autoinhibited KIT (Y545 to D952 residues) expressed in mammalian expression system assessed as remaining unbound target protein level at 1000 nM by Kinomescan method relative to control.
Data set [19] has as its target Dual specificity mitogen-activated protein kinase kinase 5 (Homo sapiens) (UniProt Q13163). Kind of data set: Binding affinity to wild-type human partial length MEK5 (L98 to P448 residues) expressed in mammalian expression system assessed as remaining unbound target protein level at 1000 nM by Kinomescan method relative to control. In short, it runs like this: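 KINOMEscan binding panel of 468 kinases/mutants. Inhibitor was tested at a single concentration of 1 μM. Binding is reported as percent of control, defined relative to a DMSO control.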

Sequence of Dual specificity mitogen-activated protein kinase kinase 5 (Homo sapiens) (Q13163 whole entry, the tested form may be a part): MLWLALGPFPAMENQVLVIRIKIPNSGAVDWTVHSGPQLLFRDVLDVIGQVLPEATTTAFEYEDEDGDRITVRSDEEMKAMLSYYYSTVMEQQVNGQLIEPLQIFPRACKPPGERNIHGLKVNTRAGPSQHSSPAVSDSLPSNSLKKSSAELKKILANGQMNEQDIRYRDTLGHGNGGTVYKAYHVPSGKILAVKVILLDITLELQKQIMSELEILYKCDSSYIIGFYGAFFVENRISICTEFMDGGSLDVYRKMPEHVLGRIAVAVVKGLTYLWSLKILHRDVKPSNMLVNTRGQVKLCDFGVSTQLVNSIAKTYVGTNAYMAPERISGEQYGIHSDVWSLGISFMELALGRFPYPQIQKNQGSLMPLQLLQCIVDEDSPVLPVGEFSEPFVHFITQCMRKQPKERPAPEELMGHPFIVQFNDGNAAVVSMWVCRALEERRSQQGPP
Sequence of Fibroblast growth factor receptor 4 (Homo sapiens) (P22455 22-802 limits assumed): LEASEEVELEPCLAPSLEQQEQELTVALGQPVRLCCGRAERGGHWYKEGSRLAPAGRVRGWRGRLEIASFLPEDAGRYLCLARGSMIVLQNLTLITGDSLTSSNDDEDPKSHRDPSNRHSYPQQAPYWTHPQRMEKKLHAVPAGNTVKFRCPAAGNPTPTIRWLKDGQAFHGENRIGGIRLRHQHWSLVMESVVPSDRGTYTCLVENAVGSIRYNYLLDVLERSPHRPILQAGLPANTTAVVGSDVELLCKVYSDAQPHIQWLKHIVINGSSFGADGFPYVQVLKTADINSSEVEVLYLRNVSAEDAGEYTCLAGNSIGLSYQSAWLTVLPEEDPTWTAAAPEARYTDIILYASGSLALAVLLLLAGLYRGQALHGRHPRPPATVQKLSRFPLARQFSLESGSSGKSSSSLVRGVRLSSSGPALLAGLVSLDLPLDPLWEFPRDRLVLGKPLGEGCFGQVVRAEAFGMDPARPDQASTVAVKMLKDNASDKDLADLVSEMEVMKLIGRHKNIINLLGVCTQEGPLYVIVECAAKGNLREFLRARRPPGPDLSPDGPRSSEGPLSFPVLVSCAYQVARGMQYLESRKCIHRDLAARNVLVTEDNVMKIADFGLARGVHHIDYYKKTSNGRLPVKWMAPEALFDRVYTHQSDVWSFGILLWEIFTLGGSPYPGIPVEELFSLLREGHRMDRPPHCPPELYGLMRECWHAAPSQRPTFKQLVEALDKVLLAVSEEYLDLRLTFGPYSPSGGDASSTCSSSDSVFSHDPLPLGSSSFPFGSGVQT
Sequence of Activated CDC42 kinase 1 (Homo sapiens) (Q07912 whole entry, looked up, the tested form may be a part): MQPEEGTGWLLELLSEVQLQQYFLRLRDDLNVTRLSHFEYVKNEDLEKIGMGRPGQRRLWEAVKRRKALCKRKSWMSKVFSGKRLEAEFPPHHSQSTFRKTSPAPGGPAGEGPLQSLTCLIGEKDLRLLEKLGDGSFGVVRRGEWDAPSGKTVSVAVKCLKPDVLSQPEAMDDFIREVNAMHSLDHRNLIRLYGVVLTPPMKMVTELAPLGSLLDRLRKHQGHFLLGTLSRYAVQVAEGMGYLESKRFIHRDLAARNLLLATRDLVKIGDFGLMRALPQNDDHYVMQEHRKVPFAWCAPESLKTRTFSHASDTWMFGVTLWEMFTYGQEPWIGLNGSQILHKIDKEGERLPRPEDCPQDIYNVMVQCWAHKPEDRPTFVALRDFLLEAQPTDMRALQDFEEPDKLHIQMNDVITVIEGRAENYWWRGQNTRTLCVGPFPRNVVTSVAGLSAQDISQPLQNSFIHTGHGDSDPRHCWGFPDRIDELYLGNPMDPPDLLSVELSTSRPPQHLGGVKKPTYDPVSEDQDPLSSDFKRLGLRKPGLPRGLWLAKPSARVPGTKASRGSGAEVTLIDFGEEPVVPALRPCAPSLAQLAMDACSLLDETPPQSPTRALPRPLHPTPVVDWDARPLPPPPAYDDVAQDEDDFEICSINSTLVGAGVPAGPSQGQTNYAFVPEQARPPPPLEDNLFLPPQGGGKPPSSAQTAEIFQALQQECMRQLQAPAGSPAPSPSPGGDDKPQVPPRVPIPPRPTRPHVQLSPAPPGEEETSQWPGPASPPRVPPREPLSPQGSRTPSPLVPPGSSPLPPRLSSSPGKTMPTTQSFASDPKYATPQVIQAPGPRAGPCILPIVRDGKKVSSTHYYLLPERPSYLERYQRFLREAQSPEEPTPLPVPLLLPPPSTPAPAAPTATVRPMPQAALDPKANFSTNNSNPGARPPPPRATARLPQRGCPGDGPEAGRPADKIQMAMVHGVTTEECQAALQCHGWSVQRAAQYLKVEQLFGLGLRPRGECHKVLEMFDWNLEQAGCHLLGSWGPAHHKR

As to `COCCN[C@H]1CC[C@H](Nc2cc(-c3csc(NCC4(C#N)CCOCC4)n3)c(Cl)cn2)CC1`, the Activity was found to be 95% in [1]; 88% in [2]; 95% in data set [3]; 73% in data set [5]; 100% in data set [6]; 100% in data set [7]. Further, the Activity in data set [8] stood at 70%; in data set [9], 79%; in data set [11] it was 93%; in [13], 95%; in [14], 84%; in data set [15], 85%. In addition, the Activity came to 76% in data set [16], 83% in data set [17], 94% in data set [18] and 81% in data set [19]. The compound also returned an MRT inf in data set [4] of 6.33 h. Also, the AUC(0-t) in data set [10] amounted to 393 ng·h/mL. In data set [12], this compound showed a GI50 at 72 h of 1100 nM.
